Screening results deposited in PubChem BioAssay by several laboratories.
Wee1 degr inh = Wee1 degradation inhibitors, primary screen, cell-based, HeLa, Wee1K328M-luciferase, luminescence; Wee1-like protein kinase (Homo sapiens), P30291; HeLa Luc-Wee1K328M stability; 100% = proteasome inhibitor MG132 effect; reporter increase, % at 5 µM; 220,000 compounds, 1.2% hits; AID 1321, 2008;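 active = activation above the mean of all tested compounds plus 3 SD, set per screening run, cut at about 8.8% in these data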;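 note: cells exposed to compound for 20 h before luminescence read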
PKD1 inh = inhibitors of human PKD1 kinase, biochemical, fluorescence polarization. Serine/threonine-protein kinase D1 (Homo sapiens), Q15139. PKD1 kinase fluorescence polarization assay. inhibition, % (no concentration beside the values). 200,000 compounds, 0.056% hits. AID 797, 2007
Rad51 HR inh = human RAD51 strand exchange inhibitors, primary screen, biochemical, fluorescence | 200,000 compounds, 0.085% hits | inhibition, % at 10 µM | AID 1385, 2008 | DNA repair protein RAD51 homolog 1 (Homo sapiens), Q06609 | hRad51 DNA strand exchange, fluorescence dequenching;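 active = inhibition above 40% at the single screening dose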
Target sequence (Q06609 whole entry, looked up): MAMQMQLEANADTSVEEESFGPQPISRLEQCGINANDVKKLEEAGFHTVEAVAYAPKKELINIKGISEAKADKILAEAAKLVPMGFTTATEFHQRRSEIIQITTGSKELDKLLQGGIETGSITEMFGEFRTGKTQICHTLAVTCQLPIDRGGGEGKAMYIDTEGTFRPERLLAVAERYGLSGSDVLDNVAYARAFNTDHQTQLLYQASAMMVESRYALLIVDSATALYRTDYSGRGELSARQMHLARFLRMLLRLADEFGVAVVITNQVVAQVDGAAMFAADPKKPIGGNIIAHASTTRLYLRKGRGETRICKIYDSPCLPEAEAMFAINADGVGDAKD
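Assay system: Human Rad51 nucleoprotein filaments preassembled on unlabelled ssDNA | Reagent: Donor/quencher-labelled 47-bp dsDNA substrate | Doses: One concentration, 10 µM final | Times: 37 °C 15-min filament assembly, 30-min compound preincubation, 15-min exchange | Technique: Fluorescein emission 520 nm, excitation 485 nm | Benchmarks: Plate control and blank wells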
Arbovirus inh = antivirals against arbovirus infection, primary screen, cell-based, full library, 10K replicate subset | 200,000 compounds, 0.37% hits | arbovirus infection cell-based antiviral screen | AID 1251, 2008 | inhibition, % at 10 µM; in the data active = inhibition above about 30%
L major viab = Leishmania major promastigote growth inhibition, primary screen | inhibition, % at 10 µM | Leishmania major promastigotes, resazurin fluorescence viability | 200,000 compounds, 9% hits;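 note: promastigotes grown with compound for 44 hours at 28 °C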
CHOP inhibitor = inhibitors of CHOP promoter induction, primary screen, cell-based, unfolded protein response, luciferase reporter. 220,000 compounds, 3.8% hits. inhibition, % at 10 µM. CHO-K1 CHOP-promoter luciferase, tunicamycin-induced, 15-18 h. AID 2732, 2010;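 active = compounds that reduced the stress-induced luciferase reporter signal by more than about 70% of percent inhibition, limit read from the data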
Of the large screens only hits and unclear results are named; the others gave an inactive call. Compounds with a hit are over-represented: about 12% of the library has one in this group of screens. Cut-off read from the data, not from the text of the source, unless noted: active = inhibition above about 50%; inactive = the rest.

Nc1c2c(nc3sc4c(c13)CCCC4)CCCC2	L major viab 92.1
COc1ccccc1N1CCN(Cc2cc(C)c(C)cc2O)CC1	Arbovirus inh 32.4 (no result: Rad51 HR inh)
COc1ccc(/C=C/C(=O)c2c(O)n(CCC3=CCCCC3)c(=O)[nH]c2=O)cc1	L major viab 76.5, CHOP inhibitor 80.6
O=C1/C(=C/c2cc3c(cc2Cl)OCO3)N2CCC1CC2	L major viab 92.0
CCCCn1nc(C)c(C(=O)O)c1Cl	none (no result: PKD1 inh, Rad51 HR inh, Arbovirus inh, L major viab)
Cc1nc2ccccc2c(=O)n1-c1cc(F)ccc1F	none
CN1CCCC(C(=O)c2ccc(Cl)cc2)C1 (centres undefined)	none
O=c1[nH]c(=O)n(-c2ccccc2F)c(O)c1C=NCCC1=CCCCC1	none
C=CCn1c(O)c(C(C)=NC2CCN(Cc3ccccc3)CC2)c(=O)[nH]c1=O	Wee1 degr inh 10.7 (no result: PKD1 inh, Arbovirus inh, L major viab)
Clc1ccc2c(c1)C(OC1CN3CCC1CC3)c1ccccc1CS2 (centres undefined)	L major viab 100.2
O=C(/C=C/c1ccc2c(c1)OCO2)c1c(O)n(CCC2=CCCCC2)c(=O)[nH]c1=O	CHOP inhibitor 90.0
COc1ccc(N/N=C/c2c(O)n(-c3cccc(C)c3)c(=O)[nH]c2=O)cc1	L major viab 94.0
CCN(CC)c1ccc(N=Cc2c(O)n(CCc3ccc(OC)c(OC)c3)c(=O)[nH]c2=O)cc1	none
Clc1ccc(C(c2ccc(Cl)cc2)n2cc[n+](CC(OCc3ccc(Cl)cc3Cl)c3ccc(Cl)cc3Cl)c2)cc1 (centres undefined)	none (no result: Wee1 degr inh, PKD1 inh, Rad51 HR inh, Arbovirus inh, L major viab)
CCN1CCN(Cc2cc(Br)cc(Br)c2O)CC1	L major viab 73.0
Clc1ccccc1CNC1CN2CCC1CC2 (centres undefined)	Wee1 degr inh 11.3
Cc1ncc(CN2CCCC(C(=O)c3sccc3C)C2)s1 (centres undefined)	L major viab 52.0
CC(C)C(C)(NC(=O)c1cccn(Cc2ccc3c(c2)OC(F)(F)O3)c1=O)C(N)=O (centres undefined)	none
CC(=O)OC1(c2ccccc2)CCN(C2CCCCC2)CC1C (centres undefined)	none
O=C(O)c1cccc2nc3ccccc3nc12	L major viab 99.8
COc1ccc(F)cc1C(=O)C1CCCN(Cc2cnc(C)s2)C1 (centres undefined)	none
O=C(COc1ccc(Cl)cc1)N(c1ccccc1Cl)C1CN2CCC1CC2 (centres undefined)	none (no result: PKD1 inh, Rad51 HR inh, Arbovirus inh, L major viab)
c1cncc(C2Nc3cccc4cccc(c34)N2)c1	Wee1 degr inh 11.5 (no result: PKD1 inh, Arbovirus inh, L major viab)
Fc1ccc(CCNCc2ccccc2Cl)cc1	none
C1CC2NCCC3NCCC(N1)N32 (centres undefined)	none (no result: PKD1 inh, Arbovirus inh, L major viab)
CCc1ccc(CN2CCN(Cc3cc(Br)ccc3O)CC2)cc1	L major viab 81.4
O=C(O)C1C2CCC(O2)C1C(=O)NC1CCCCC1 (centres undefined)	none
COc1ccc(CCn2c(O)c(C=Nc3ccc(F)cc3)c(=O)[nH]c2=O)cc1OC	none (no result: PKD1 inh, Arbovirus inh, L major viab)
CCn1ccnc1CN1CCCC(C(=O)c2cccc(C(F)(F)F)c2)C1 (centres undefined)	none
CC1Oc2cc3c(-c4c(O)cc(O)c5c(O)c6c(cc45)OC(C)C(C)C6=O)c(O)cc(O)c3c(O)c2C(=O)C1C (centres undefined)	CHOP inhibitor 102.3 (no result: PKD1 inh, Arbovirus inh, L major viab)
COC(=O)C1=C(c2ccc(S(C)(=O)=O)cc2)C[C@@H]2CC[C@H]1N2C(=O)NCCS(C)=O (some centres undefined)	none (no result: Wee1 degr inh, PKD1 inh, Arbovirus inh, L major viab, CHOP inhibitor)
CC(C)N1OC2CC1c1nc3ccccc3n1C2 (centres undefined)	none (no result: Wee1 degr inh, PKD1 inh, Arbovirus inh, L major viab)
Cc1cc(OC(=O)c2ccco2)c2c3c(c(=O)oc2c1)CCCC3	CHOP inhibitor 75.7
Cc1ncc(CN2CCCC(C(=O)c3cccc(OC(C)C)c3)C2)s1 (centres undefined)	L major viab 89.4
CCN1CCN(Cc2cc(Br)ccc2O)CC1	L major viab 85.4
CC1C(C)N1CC(O)Cn1ccnc1[N+](=O)[O-] (centres undefined)	none (no result: PKD1 inh, Arbovirus inh, L major viab)
CN1C[C@@H]2C[C@@H](c3cccn3-c3ccccn3)N3CCC[C@@]23C1=O	none
CCCCn1c(O)c(C(=O)/C=C/c2ccc3c(c2)OCO3)c(=O)[nH]c1=O	none (no result: PKD1 inh, Arbovirus inh, L major viab)
C=C1C(=O)O[C@@H]2C[C@@H](C)[C@@H]3C=CC(=O)[C@@]3(C)[C@@H](OC(=O)CC(=O)O[C@H]3[C@@H]4C(=C)C(=O)O[C@@H]4C[C@@H](C)[C@@H]4C=CC(=O)[C@]43C)[C@H]12	CHOP inhibitor 107.8 (no result: Wee1 degr inh, PKD1 inh, Arbovirus inh, L major viab)
